Data as given in ChEMBL document CHEMBL4038311, “An Ursolic Acid Derived Small Molecule Triggers Cancer Cell Death through Hyperstimulation of Macropinocytosis” (J Med Chem, 2017).
The source made the active and inactive calls. No cut-off for these calls is given here.

Legend:
[1] = test system: HT-1080; test: Anticancer activity against human HT1080 cells assessed as vacuole formation at 20 uM after 24 hrs by phase contrast microscopic analysis; format: functional, cell-based
[2] = test system: HepG2; test: Anticancer activity against human HepG2 cells assessed as vacuole formation at 20 uM after 24 hrs by phase contrast microscopic analysis; format: functional, cell-based
[3] = test system: HT-1080; test: Anticancer activity against human HT1080 cells assessed as cell viability at 20 uM after 48 hrs by CCK8 assay relative to control; format: functional; details: HT-1080, 48 h, read-out: Activity
Outline: (§1)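 Cells (5000/well, pre-incubated overnight) exposed to 20 µM for 48 h. CCK-8 absorbance read at 450 nm. Viability given as percent of vehicle (DMSO) control, mean ± SD. Six parallel wells per condition, at least three independent repeats.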

[4] = test system: MCF7; test: Anticancer activity against human MCF7 cells assessed as cell viability at 20 uM after 48 hrs by CCK8 assay relative to control; format: functional; details: MCF7, 48 h, read-out: Activity; outline: as §1
[5] = test system: SK-N-MC; test: Anticancer activity against human SK-N-MC cells assessed as vacuole formation at 20 uM after 24 hrs by phase contrast microscopic analysis; format: functional, cell-based
[6] = test system: HepG2; test: Anticancer activity against human HepG2 cells assessed as cell viability at 20 uM after 48 hrs by CCK8 assay relative to control; format: functional; details: HepG2, 48 h, read-out: Activity; outline: as §1
[7] = test system: HeLa; test: Anticancer activity against human HeLa cells assessed as vacuole formation at 20 uM after 24 hrs by phase contrast microscopic analysis; format: functional, cell-based
[8] = test system: MCF7; test: Anticancer activity against human MCF7 cells assessed as vacuole formation at 20 uM after 24 hrs by phase contrast microscopic analysis; format: functional, cell-based
[9] = test system: SK-N-MC; test: Anticancer activity against human SK-N-MC cells assessed as cell viability at 20 uM after 48 hrs by CCK8 assay relative to control; format: functional; details: read-out: Activity; outline: as §1
[10] = test system: HeLa; test: Anticancer activity against human HeLa cells assessed as cell viability at 20 uM after 48 hrs by CCK8 assay relative to control; format: functional; details: read-out: Activity; outline: as §1
[11] = test system: HeLa; test: Induction of apoptosis in human HeLa cells assessed as increase in cleaved caspase-3 levels at 100 nM after 24 to 48 hrs by Western blot analysis; format: functional, cell-based
[12] = test system: HeLa; test: Anticancer activity against human HeLa cells assessed as decrease in cell viability at 100 nM preincubated cells with Z-VAD-FMK for 1 hr followed by compound addition measured after 48 hrs by CCK8 assay; format: functional, cell-based
[13] = test system: HeLa; test: Induction of apoptosis in human HeLa cells assessed as increase in cleaved PARP1 levels at 100 nM after 24 to 48 hrs by Western blot analysis; format: functional, cell-based

Row | Structure (SMILES) | Activity [1] | Activity [2] | viability at 20 µM [3] [%] | viability at 20 µM [4] [%] | Activity [5] | viability at 20 µM [6] [%] | Activity [7] | Activity [8] | viability at 20 µM [9] [%] | viability at 20 µM [10] [%] | Activity [11] | Activity [12] | Activity [13]
1 | C[C@H]1[C@H](C)CC[C@]2(C(=O)O)CC[C@]3(C)C(=CC[C@@H]4[C@@]5(C)Cc6c(C(F)(F)F)nn(C)c6C(C)(C)[C@@H]5CC[C@]43C)[C@H]12 | Active | Active | 35.8 | 47.6 | Active | 46 | Active | Active | 67.4 | 44.9 | – | – | –
2 | C[C@H]1[C@H](C)CC[C@]2(C(=O)O)CC[C@]3(C)C(=CC[C@@H]4[C@@]5(C)CC[C@H](O)C(C)(C)[C@@H]5CC[C@]43C)[C@H]12 [URSOLIC ACID] | inactive | inactive | 39.4 | 57.6 | inactive | 34.1 | inactive | inactive | 67.2 | 43.3 | – | – | –
3 | C[C@H]1[C@H](C)CC[C@]2(C(=O)O)CC[C@]3(C)C(=CC[C@@H]4[C@@]5(C)Cc6cnn(-c7ccncc7)c6C(C)(C)[C@@H]5CC[C@]43C)[C@H]12 | inactive | inactive | 30.9 | 39.7 | inactive | 56.8 | inactive | inactive | 79.9 | 54.2 | – | – | –
4 | C[C@H]1[C@H](C)CC[C@]2(C(=O)O)CC[C@]3(C)C(=CC[C@@H]4[C@@]5(C)Cc6cnn(C7CCCC7)c6C(C)(C)[C@@H]5CC[C@]43C)[C@H]12 | Active | Active | 27.9 | 36.2 | Active | 44.6 | Active | Active | 31.4 | 30.8 | – | – | –
5 | C[C@H]1[C@H](C)CC[C@]2(C(=O)O)CC[C@]3(C)C(=CC[C@@H]4[C@@]5(C)Cc6cnn(C)c6C(C)(C)[C@@H]5CC[C@]43C)[C@H]12 | Active | Active | 35.8 | 47.6 | Active | 46 | Active | Active | 67.4 | 44.9 | – | – | –
6 | C[C@H]1[C@H](C)CC[C@]2(C(=O)O)CC[C@]3(C)C(=CC[C@@H]4[C@@]5(C)Cc6cnn(CCO)c6C(C)(C)[C@@H]5CC[C@]43C)[C@H]12 | inactive | inactive | 39 | 40.5 | inactive | 57 | inactive | inactive | 63.3 | 47 | – | – | –
7 | C[C@H]1[C@H](C)CC[C@]2(C(=O)O)CC[C@]3(C)C(=CC[C@@H]4[C@@]5(C)Cc6cnn(-c7cccc(F)c7)c6C(C)(C)[C@@H]5CC[C@]43C)[C@H]12 | inactive | inactive | 33.5 | 46.6 | inactive | 29.5 | inactive | inactive | 24.6 | 33.3 | – | – | –
8 | C[C@H]1[C@H](C)CC[C@]2(C(=O)O)CC[C@]3(C)C(=CC[C@@H]4[C@@]5(C)Cc6cnn(-c7ccc(F)cc7)c6C(C)(C)[C@@H]5CC[C@]43C)[C@H]12 | Active | Active | 27.3 | 34.3 | Active | 58.6 | Active | Active | 39.4 | 24.4 | – | – | –
9 | C[C@H]1[C@H](C)CC[C@]2(C(=O)O)CC[C@]3(C)C(=CC[C@@H]4[C@@]5(C)Cc6cnn(CC7CC7)c6C(C)(C)[C@@H]5CC[C@]43C)[C@H]12 | inactive | inactive | 23.5 | 33.4 | inactive | 33.9 | inactive | inactive | 33.9 | 19.9 | – | – | –
10 | C[C@H]1[C@H](C)CC[C@]2(C(=O)O)CC[C@]3(C)C(=CC[C@@H]4[C@@]5(C)Cc6cnn(-c7ccccc7)c6C(C)(C)[C@@H]5CC[C@]43C)[C@H]12 | inactive | inactive | 38.7 | 46.5 | inactive | 60.1 | inactive | inactive | 57.4 | 40.9 | – | – | –
11 | CC(=O)O[C@H]1C(=O)[C@@]2(C)[C@H]([C@H](OC(=O)c3ccccc3)[C@]3(O)C[C@H](OC(=O)[C@H](O)[C@@H](NC(=O)c4ccccc4)c4ccccc4)C(C)=C1C3(C)C)[C@]1(OC(C)=O)CO[C@@H]1C[C@@H]2O | – | – | – | – | – | – | – | – | – | – | Active | inactive | Active
12 | C[C@H]1[C@H](C)CC[C@]2(C(=O)O)CC[C@]3(C)C(=CC[C@@H]4[C@@]5(C)Cc6cnn(-c7cccc(C#N)c7)c6C(C)(C)[C@@H]5CC[C@]43C)[C@H]12 | Active | Active | 37.5 | 28.1 | Active | 29.3 | Active | Active | 31 | 37.3 | – | – | –
13 | CCOC(=O)Cn1ncc2c1C(C)(C)[C@@H]1CC[C@]3(C)[C@H](CC=C4[C@@H]5[C@@H](C)[C@H](C)CC[C@]5(C(=O)O)CC[C@]43C)[C@@]1(C)C2 | inactive | inactive | 55.2 | 28.9 | inactive | 43.7 | inactive | inactive | 66.6 | 44.2 | – | – | –
